Data as given in ChEMBL document CHEMBL3992520, “Development of the First Two-Pore Domain Potassium Channel TWIK-Related K+ Channel 1-Selective Agonist Possessing in Vivo Antinociceptive Activity” (J Med Chem, 2017).

Assays:
Mus musculus [1] = assay: Antinociceptive activity in CD1 mouse assessed as inhibition of acetic acid-induced writhes at 10 mg/kg, sc pretreated for 15 mins followed by acetic acid challenge measured within 20 mins relative to control; format: functional
Outline: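 Male CD1 mice (20-25 g), n=8 per group, dosed at 10 mg/kg s.c. or with vehicle (5% Tween 80 in 0.9% saline). Dosing was 15 min before i.p. 0.6% acetic acid (10 mL/kg). Abdominal writhes were counted for 20 min. Effect = (mean control writhes − mean test writhes)/mean control writhes ×100.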

Liver [2] = assay: Drug level in rat liver microsomes treated with at 40 mM (E)-ethyl 2-cyano-3-(1H-indol-2-yl)acrylate measured after 24 hrs by HPLC analysis; format: ADME, microsome; conditions: 40000 µM
Outline: (§1)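 Incubation mix: rat liver microsomes (20 mg/mL stock), phosphate buffer pH 7.4 and NADPH (40 mM stock). Drug was added from a 40 mM DMSO stock. Samples were vortexed and incubated at 37 °C with stirring.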

[3] = molecular target: T1, Potassium channel subfamily K member 2 (Homo sapiens) (UniProt O95069); assay: Agonist activity at human TREK1 expressed in xenopus oocytes assessed as increase in K+ current at 20 uM measured at 0 mV by double microelectrode method relative to control; format: cell-based
T1 sequence (whole entry): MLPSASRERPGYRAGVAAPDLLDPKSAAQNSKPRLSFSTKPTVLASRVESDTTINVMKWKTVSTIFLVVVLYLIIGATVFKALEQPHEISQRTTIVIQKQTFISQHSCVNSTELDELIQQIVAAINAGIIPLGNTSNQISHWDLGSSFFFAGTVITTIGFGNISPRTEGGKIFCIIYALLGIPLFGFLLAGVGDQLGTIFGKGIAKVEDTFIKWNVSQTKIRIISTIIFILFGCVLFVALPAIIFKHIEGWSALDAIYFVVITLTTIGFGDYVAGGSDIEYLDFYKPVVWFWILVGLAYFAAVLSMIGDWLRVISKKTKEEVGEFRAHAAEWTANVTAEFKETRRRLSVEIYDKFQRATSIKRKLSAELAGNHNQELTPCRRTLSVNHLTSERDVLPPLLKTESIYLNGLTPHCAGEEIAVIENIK

[4] = molecular target: T1, Potassium channel subfamily K member 2 (Homo sapiens); assay: Agonist activity at human TREK1 expressed in HEK293 cells assessed as increase in K+ current at 100 uM measured at +60 mV by whole-cell patch clamp method relative to control; format: cell-based
Outline: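 Human TREK-1 (kcnk2) in pIRES2-eGFP was stably expressed in HEK-293 cells under G418 selection, and cells were used 4–48 h after plating. Bath (mM): 140 NaCl, 10 TEA-Cl, 5 KCl, 3 MgCl2, 1 CaCl2, 10 HEPES, pH 7.4. Pipette (mM): 155 KCl, 3 MgCl2, 5 EGTA, 10 HEPES, pH 7.2. Holding was −80 mV, with a step to −100 mV then a 400 ms ramp to +60 mV every 5 s. Read-out was the ratio Imax/I0 taken from I/V curves. Stocks were 20 mM in DMSO.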

Liver [5] = assay: Drug level in rat liver microsomes treated with at 40 mM (E)-ethyl 2-cyano-3-(furan-3-yl)acrylate measured after 24 hrs by HPLC analysis; format: ADME, microsome; conditions: 40000 µM; outline: as §1
Mus musculus [6] = assay: Antinociceptive activity in TREK1 deficient C57Bl/6J mouse assessed as increase in thermal-stimulus induced paw withdrawal latency at 60 mg/kg, sc measured after 30 mins by hot plate method relative to control; format: functional
Outline: (§2)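 TREK-1−/− and wild-type C57Bl/6J littermates came from heterozygous crosses, n=7. Dose was 60 mg/kg s.c. The 52 °C hotplate measured paw-lick latency, 30 s cut-off, with baseline from two stable pre-dose latencies.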

[7] = molecular target: Potassium channel subfamily K member 9 (Homo sapiens) (UniProt Q9NPC2); assay: Agonist activity at TASK3 (unknown origin) expressed in HEK293 cells assessed as increase in K+ current at 100 uM measured at +60 mV by whole-cell patch clamp method relative to control; format: cell-based
Mus musculus [8] = assay: Antinociceptive activity in TREK1 deficient C57Bl/6J mouse assessed as increase in thermal-stimulus induced paw withdrawal latency at 60 mg/kg, sc measured after 45 mins by hot plate method relative to control; format: functional; outline: as §2
Mus musculus [9] = assay: Antinociceptive activity in wild-type C57Bl/6J mouse assessed as increase in thermal-stimulus induced paw withdrawal latency at 60 mg/kg, sc measured after 45 mins by hot plate method relative to control; format: functional; outline: as §2
Mus musculus [10] = assay: Antinociceptive activity in CD1 mouse assessed as increase in thermal-stimulus induced paw withdrawal latency at 60 mg/kg, sc measured after 45 mins by hot plate method relative to control; format: functional
Outline: (§3)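 Male CD1 mice (20-25 g), n=8 per group, given 60 mg/kg s.c. After 5 min acclimatization on a plate at room temperature, mice were placed on a 52 °C hotplate. Latency to forepaw or hindpaw licking or hindpaw flicking was recorded, with a 30 s cut-off. Latency was taken after two consecutive stable baselines, then 30 and 45 min post-dose. Effect = (postdrug − predrug latency)/predrug latency ×100.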

Mus musculus [11] = assay: Antinociceptive activity in wild-type C57Bl/6J mouse assessed as increase in thermal-stimulus induced paw withdrawal latency at 60 mg/kg, sc measured after 30 mins by hot plate method relative to control; format: functional; outline: as §2
Mus musculus [12] = assay: In vivo activation of TREK1 in C57Bl/6J mouse assessed as increase in thermal-stimulus induced paw withdrawal latency at 60 mg/kg, sc measured after 30 mins by hot plate method relative to control; format: functional; outline: as §2
Mus musculus [13] = assay: In vivo activation of TREK1 in C57Bl/6J mouse assessed as increase in thermal-stimulus induced paw withdrawal latency at 60 mg/kg, sc measured after 45 mins by hot plate method relative to control; format: functional; outline: as §2
Mus musculus [14] = assay: Antinociceptive activity in CD1 mouse assessed as increase in thermal-stimulus induced paw withdrawal latency at 60 mg/kg, sc measured after 30 mins by hot plate method relative to control; format: functional; outline: as §3
[15] = molecular target: T2, Potassium channel subfamily K member 10 (Homo sapiens) (UniProt P57789); assay: Agonist activity at TREK-2 (unknown origin) expressed in HEK293 cells assessed as increase in K+ current at 100 uM measured at +60 mV by whole-cell patch clamp method relative to control; format: cell-based
T2 sequence (whole entry): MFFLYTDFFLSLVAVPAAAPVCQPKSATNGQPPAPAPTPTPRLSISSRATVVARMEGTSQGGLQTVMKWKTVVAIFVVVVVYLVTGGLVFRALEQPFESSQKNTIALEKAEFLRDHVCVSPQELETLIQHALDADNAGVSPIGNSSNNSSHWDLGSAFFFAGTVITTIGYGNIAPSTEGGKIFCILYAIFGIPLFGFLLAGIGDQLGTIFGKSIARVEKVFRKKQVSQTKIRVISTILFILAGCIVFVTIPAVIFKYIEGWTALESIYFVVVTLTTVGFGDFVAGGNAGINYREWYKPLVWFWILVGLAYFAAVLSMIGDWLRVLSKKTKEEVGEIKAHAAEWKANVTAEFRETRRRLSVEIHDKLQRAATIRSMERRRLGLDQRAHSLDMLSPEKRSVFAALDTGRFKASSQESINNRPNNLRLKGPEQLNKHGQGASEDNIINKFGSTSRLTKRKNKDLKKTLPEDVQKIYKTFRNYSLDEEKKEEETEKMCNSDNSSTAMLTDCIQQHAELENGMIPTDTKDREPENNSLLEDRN

[16] = molecular target: T3, Potassium channel subfamily K member 4 (Homo sapiens) (UniProt Q9NYG8); assay: Agonist activity at TRAAK (unknown origin) expressed in HEK293 cells assessed as increase in K+ current at 100 uM measured at +60 mV by whole-cell patch clamp method relative to control; format: cell-based
T3 sequence (whole entry): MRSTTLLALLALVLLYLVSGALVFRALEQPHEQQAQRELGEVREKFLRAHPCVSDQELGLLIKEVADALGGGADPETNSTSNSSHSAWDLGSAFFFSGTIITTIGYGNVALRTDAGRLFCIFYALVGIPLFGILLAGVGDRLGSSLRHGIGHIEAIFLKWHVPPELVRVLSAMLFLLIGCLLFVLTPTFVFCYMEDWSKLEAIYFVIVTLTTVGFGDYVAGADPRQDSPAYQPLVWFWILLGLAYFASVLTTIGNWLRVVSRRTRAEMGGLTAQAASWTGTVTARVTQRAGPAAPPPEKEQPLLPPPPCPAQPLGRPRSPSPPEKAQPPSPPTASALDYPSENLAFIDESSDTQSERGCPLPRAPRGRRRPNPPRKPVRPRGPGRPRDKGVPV

Potassium channel subfamily K member 9 (Homo sapiens), sequence (Q9NPC2 whole entry): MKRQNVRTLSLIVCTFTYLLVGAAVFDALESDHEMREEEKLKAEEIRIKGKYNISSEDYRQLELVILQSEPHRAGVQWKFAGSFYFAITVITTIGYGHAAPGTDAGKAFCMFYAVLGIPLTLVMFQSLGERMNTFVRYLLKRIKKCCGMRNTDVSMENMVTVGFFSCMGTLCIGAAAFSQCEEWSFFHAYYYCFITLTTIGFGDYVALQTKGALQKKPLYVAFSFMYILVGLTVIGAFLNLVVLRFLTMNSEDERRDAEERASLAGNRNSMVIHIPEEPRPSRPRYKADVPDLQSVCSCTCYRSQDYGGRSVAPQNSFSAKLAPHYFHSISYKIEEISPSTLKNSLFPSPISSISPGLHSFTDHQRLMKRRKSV

| Drug metabolism (Liver [2]) | fold change (FC) [3] | fold change (FC) [4] | Drug metabolism (Liver [5]) | fold change (FC) [7] | fold change (FC) [15] | fold change (FC) [16] | SMILES | inhibition in vivo at 10 mg/kg (Mus musculus [1]) [%] | Activity (Mus musculus [6]) [%] | Activity (Mus musculus [8]) [%] | Activity (Mus musculus [9]) [%] | Activity (Mus musculus [10]) [%] | Activity (Mus musculus [11]) [%] | Activity (Mus musculus [12]) [%] | Activity (Mus musculus [13]) [%] | Activity (Mus musculus [14]) [%] |
| --- | --- | --- | --- | --- | --- | --- | --- | --- | --- | --- | --- | --- | --- | --- | --- | --- |
| Metabolite_Detected | 2.44 | 1.18 |  |  |  |  | N#C/C(=C\c1cc2ccccc2[nH]1)C(=O)O | 25.8 |  |  |  |  |  |  |  |  |
|  | 1.43 | 4.53 | Metabolite_Detected | 1 | 1.8 | 1.1 | N#C/C(=C\c1ccoc1)C(=O)O | 30.7 | 78.1 | 75.4 | 93.5 | 119.5 | 121.2 | 36.6 | 19 | 56.4 |
